Published values from different studies.
Lines come from different studies, so protocols differ.
Organism: Enterococcus faecalis
Effect on: microbial growth

Compound	assay	system	conditions	MIC
C/C(=C\c1ccc(O)cc1)C(=O)Nc1ccc(C(=O)N[C@@H](CC(N)=O)C(=O)Nc2ccc(C(=O)Nc3ccc(C(=O)Nc4ccc(C(=O)O)cc4)c(O)c3OC(C)C)cc2)cc1	–	ATCC29212	–	0.5 mg/L
Cc1ccc(C)n1-c1ccc(-c2nnc(-c3ccccc3[N+](=O)[O-])[nH]2)cc1	broth dilution	ATCC14506	18 h	31.2 mg/L
Cc1ccc2nc(-c3ccc([N+](=O)[O-])cc3)n(Cc3ccccc3)c2c1	broth dilution	ATCC29212	–	8 mg/L
C/C=C(\C)c1cc(OC(=O)c2c(O)c(C)c(O)c(Cl)c2/C(C)=C/C)c(C)c(O)c1C(=O)O	broth dilution	ATCC29212	–	64 mg/L
Clc1ccc(Cn2c(-c3ccc(Cl)cc3)nc3ccccc32)cc1	broth dilution	ATCC29212	–	16 mg/L
Cc1ccc(C)n1-c1ccc(-c2nnc(-c3ccc(Br)cc3)[nH]2)cc1	broth dilution	ATCC14506	18 h	8 mg/L
C=CCn1c(-c2ccc(OC)c(OC)c2)nc2ccccc21	broth dilution	ATCC29212	–	64 mg/L
C/C=C(\C)c1cc(OC(=O)c2c(C)c(Cl)c(O)c(Cl)c2O)c(C)c(O)c1C(=O)O	broth dilution	ATCC29212	–	> 64 mg/L
Cc1ccc(C)n1-c1ccc(C(=O)NNC=O)cc1	broth dilution	ATCC14506	18 h	31.2 mg/L
CO[C@@H](C(N)=O)[C@H](NC(=O)c1ccc(NC(=O)c2ccc(C#N)cc2)cc1)C(=O)Nc1ccc(C(=O)Nc2ccc(C(=O)Nc3ccc(C(=O)O)cc3)c(O)c2OC(C)C)cc1	–	ATCC29212	–	0.125 mg/L
Cc1ccc(C)n1-c1ccc(-c2nnco2)cc1	broth dilution	ATCC14506	18 h	2 mg/L
CC(C)Oc1c(NC(=O)c2ccc(NC(=O)[C@H](CC(N)=O)NC(=O)c3ccc(NC(=O)c4ccc(C#N)s4)cc3)cc2)ccc(C(=O)Nc2ccc(C(=O)O)cc2)c1O	–	ATCC29212	–	0.25 mg/L
CC1(C)S[C@@H]2[C@H](NC(=O)[C@H](N)c3ccccc3)C(=O)N2[C@H]1C(=O)O	broth dilution	ATCC29212	–	1 mg/L
Clc1ccc(-c2nc3ccccc3[nH]2)cc1Cl	broth dilution	ATCC29212	–	32 mg/L
O=C(Nc1ccc2c(c1)OC(F)(F)O2)Nc1ccc(Cl)c(C(F)(F)F)c1	–	–	–	3 µM
Cc1ccc2nc(-c3ccc(Cl)cc3)n(Cc3ccccc3)c2c1	broth dilution	ATCC29212	–	16 mg/L
CCn1cc(C(=O)O)c(=O)c2cc(F)c(N3CCNCC3)cc21	broth dilution	ATCC14506	18 h	< 5 mg/L
Cc1ccc2nc(-c3cccc(O)c3)[nH]c2c1	broth dilution	ATCC29212	–	64 mg/L
O=C(O)c1cn(C2CC2)c2cc(N3CCNCC3)c(F)cc2c1=O	broth dilution	ATCC14506	18 h	< 5 mg/L
